This is an account of results in ChEMBL document CHEMBL1142489, “Tetrahydrolipstatin analogues as modulators of endocannabinoid 2-arachidonoylglycerol metabolism” (J Med Chem, 2008).

For assay [1], the target named is T1, Diacylglycerol lipase-alpha (Homo sapiens, UniProt Q9Y4D2).
T1 sequence (Q9Y4D2 whole entry): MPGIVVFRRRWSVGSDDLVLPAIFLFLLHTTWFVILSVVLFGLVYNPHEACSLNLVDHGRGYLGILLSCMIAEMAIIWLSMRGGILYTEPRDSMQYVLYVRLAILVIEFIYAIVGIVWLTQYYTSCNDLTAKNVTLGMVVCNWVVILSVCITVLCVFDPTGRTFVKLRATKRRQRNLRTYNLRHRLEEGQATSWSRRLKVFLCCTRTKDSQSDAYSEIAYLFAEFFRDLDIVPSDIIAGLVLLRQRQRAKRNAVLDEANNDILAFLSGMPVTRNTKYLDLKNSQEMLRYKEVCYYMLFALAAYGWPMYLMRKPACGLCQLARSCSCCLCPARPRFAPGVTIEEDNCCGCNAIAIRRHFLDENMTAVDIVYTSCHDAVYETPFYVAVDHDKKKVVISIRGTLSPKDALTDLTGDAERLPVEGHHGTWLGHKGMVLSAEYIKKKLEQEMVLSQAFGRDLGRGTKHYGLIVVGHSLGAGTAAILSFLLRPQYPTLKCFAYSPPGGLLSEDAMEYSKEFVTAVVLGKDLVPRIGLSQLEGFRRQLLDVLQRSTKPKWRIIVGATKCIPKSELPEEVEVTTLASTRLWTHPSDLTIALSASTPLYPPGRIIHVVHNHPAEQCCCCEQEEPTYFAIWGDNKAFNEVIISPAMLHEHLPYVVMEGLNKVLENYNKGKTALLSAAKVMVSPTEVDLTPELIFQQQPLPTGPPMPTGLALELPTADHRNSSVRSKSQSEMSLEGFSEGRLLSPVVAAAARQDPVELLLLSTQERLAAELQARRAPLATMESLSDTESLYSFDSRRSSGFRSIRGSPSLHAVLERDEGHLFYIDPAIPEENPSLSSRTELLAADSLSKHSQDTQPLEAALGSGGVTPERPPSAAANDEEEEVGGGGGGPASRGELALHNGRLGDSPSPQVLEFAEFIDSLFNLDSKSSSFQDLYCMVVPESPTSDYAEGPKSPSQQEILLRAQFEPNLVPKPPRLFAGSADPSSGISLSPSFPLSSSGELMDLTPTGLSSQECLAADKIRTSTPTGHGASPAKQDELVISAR
The assay can be described thus: Inhibition of human recombinant DAGL-alpha-mediated sn-1-[14C]oleoyl-2-arachidonoyl-glycerol hydrolysis to 2-AG overexpressed in african green monkey COS7 cell membrane by scintillation counting. The assay is classed as cell membranes, COS-7.

A short description of assay [2]: Inhibition of MAGL-mediated [14C]2-arachidonoyl glycerol hydrolysis to [3H]arachidonic acid in african green monkey COS cell cytosolic fraction by scintillation counting. The assay is classed as cell-based, Chlorocebus aethiops. The settings on record: in the assay text read “[3H]2-arachidonoyl glycerol” for “[14C]2-arachidonoyl glycerol”. The procedure, abridged: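 The 10000g cytosolic fraction of COS-7 cells, taken as the MAGL source, was incubated with 2-[3H]arachidonoylglycerol (1.0 mCi/mmol, 25 µM) in 50 mM Tris-HCl, pH 7.0, for 20 min at 37 °C. Products were separated by TLC. [3H]arachidonic acid was quantified by scintillation counting as the measure of activity.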

Another assay concerns the target Cannabinoid receptor 1 (Homo sapiens, UniProt P21554). The assay can be described thus: Displacement of [3H]CP-55940 from human recombinant CB1 receptor expressed in HEK293 cells by scintillation counting. The assay is classed as cell-based.
For a further assay, the target named is Cannabinoid receptor 2 (Homo sapiens, UniProt P34972). The assay can be described thus: Displacement of [3H]CP-55940 from human recombinant CB2 receptor expressed in HEK293 cells by scintillation counting. The assay is classed as cell-based. On the technique in general: Loss of bound radioactivity is the signal in a displacement assay; it reports binding, not function.
Sequence of Cannabinoid receptor 2 (P34972 whole entry): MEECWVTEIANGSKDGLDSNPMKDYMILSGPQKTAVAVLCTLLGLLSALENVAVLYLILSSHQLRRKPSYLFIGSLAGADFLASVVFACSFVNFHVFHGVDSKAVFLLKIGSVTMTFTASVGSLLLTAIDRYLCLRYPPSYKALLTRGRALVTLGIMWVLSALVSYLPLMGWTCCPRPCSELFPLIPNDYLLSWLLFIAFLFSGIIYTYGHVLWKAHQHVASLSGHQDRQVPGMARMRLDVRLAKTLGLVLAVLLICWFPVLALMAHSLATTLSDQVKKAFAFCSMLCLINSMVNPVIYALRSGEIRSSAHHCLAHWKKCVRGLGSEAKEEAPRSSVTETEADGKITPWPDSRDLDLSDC

Assay [3] deals with T2, Fatty-acid amide hydrolase 1 (Rattus norvegicus, UniProt P97612).
T2 sequence (P97612 whole entry): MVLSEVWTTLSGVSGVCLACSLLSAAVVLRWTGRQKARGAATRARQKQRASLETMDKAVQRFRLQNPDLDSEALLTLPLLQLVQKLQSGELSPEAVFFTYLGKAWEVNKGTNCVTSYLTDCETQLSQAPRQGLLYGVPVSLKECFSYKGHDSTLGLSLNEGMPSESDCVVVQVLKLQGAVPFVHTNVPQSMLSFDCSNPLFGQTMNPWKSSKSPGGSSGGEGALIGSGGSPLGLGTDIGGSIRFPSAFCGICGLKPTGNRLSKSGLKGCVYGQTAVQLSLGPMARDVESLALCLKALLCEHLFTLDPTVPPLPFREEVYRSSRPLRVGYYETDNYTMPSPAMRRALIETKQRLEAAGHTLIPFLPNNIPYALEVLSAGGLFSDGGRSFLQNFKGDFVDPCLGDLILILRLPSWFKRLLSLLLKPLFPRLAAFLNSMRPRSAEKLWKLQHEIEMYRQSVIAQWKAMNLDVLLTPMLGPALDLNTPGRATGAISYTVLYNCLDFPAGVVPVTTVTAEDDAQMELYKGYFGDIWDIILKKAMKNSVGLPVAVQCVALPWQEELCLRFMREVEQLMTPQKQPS
As to the kind of experiment: Inhibition of FAAH-mediated [14C]anandamide hydrolysis in rat brain membrane. The assay is classed as cell membranes. The procedure, abridged: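 The mixture was extracted with 2 volumes of CHCl3/CH3OH 1/1. [14C]ethanolamine in the aqueous phase was measured by scintillation counting.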

Assay [4] in a line: Selectivity ratio of IC50 for african green monkey MAGL over IC50 for human recombinant DAGLalpha.
The nature of assay [5]: Selectivity ratio of IC50 for african green monkey MAGL over Ki for human recombinant CB1 receptor.
A short description of assay [6]: Selectivity ratio of IC50 for african green monkey MAGL over Ki for human recombinant CB2 receptor.
Assay [7] is described as follows: Selectivity ratio of IC50 for african green monkey MAGL over IC50 for rat brain membrane FAAH.
Assay [8] is described as follows: Enhancement of ionomycin-induced stimulation of 2-AG biosynthesis in mouse N18TG2 cells at 1.5 uM. The assay is classed as functional. In short, it runs like this:
(§1)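 Confluent mouse N18TG2 neuroblastoma cells attached to dishes were incubated for 20 min at 37 °C in medium containing 3 µM ionomycin, with vehicle or test compound. The reaction was stopped with ice-cold methanol and lipids were extracted three times with CHCl₃. Lyophilized lipids were assayed for 2-AG by isotope-dilution LC-MS. Values are % change in 2-AG levels versus vehicle (means ± SEM, N = 3).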

Assay [9] can be described thus: Selectivity ratio of IC50 for human recombinant DAGLalpha over IC50 for african green monkey MAGL.
For assay [10], the species on record is Homo sapiens. As to the kind of experiment: Selectivity ratio of IC50 for human recombinant DAGLalpha over Ki for human recombinant CB1 receptor.
Assay [11] is filed under the species Homo sapiens. As to the kind of experiment: Selectivity ratio of IC50 for human recombinant DAGLalpha over Ki for human recombinant CB2 receptor.
The nature of assay [12]: Selectivity ratio of IC50 for human recombinant DAGLalpha over IC50 for rat brain membrane FAAH.
Assay [13] is described as follows: Inhibition of ionomycin-induced stimulation of 2-AG biosynthesis in mouse N18TG2 cells at 0.3 uM. The assay is classed as functional. The procedure, abridged: as §1
Assay [14] is described as follows: Inhibition of ionomycin-induced stimulation of 2-AG biosynthesis in mouse N18TG2 cells at 1 uM. The assay is classed as functional. The procedure, abridged:
as §1

Where only a bound is given, the exact number is not on record here.

Sequence of Cannabinoid receptor 1 (P21554 whole entry): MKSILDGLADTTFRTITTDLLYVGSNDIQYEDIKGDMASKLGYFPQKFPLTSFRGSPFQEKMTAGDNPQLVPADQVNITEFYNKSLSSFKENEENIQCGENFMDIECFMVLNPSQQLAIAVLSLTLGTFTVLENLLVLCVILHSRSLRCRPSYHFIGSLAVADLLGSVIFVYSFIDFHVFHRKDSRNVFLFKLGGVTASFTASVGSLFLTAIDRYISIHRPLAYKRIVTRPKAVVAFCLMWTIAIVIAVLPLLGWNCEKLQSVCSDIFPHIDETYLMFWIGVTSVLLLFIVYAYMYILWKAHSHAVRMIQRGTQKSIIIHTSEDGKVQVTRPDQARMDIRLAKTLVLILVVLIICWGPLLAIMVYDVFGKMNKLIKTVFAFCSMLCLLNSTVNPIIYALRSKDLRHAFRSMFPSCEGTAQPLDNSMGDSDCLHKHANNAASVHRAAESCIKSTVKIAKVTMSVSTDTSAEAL

On to `CCCCCCCCCCC[C@@H](C[C@@H]1OC(=O)[C@H]1CCCCCC)OC(=O)CNC=O`, for which the half-inhibitory concentration (IC50) in [1] amounted to 2.8 µM; in assay [2] it was 0.41 µM; in [3], 3 µM. Moreover, the inhibition constant Ki at Cannabinoid receptor 1 and at Cannabinoid receptor 2 was > 10 µM throughout. In addition, the Ratio IC50 in assay [4] and in assay [7] was 7 in each case. The Ratio in assay [5] and in assay [6] was 7 in each case. For the same compound, the Activity in assay [8] is given as 55%.

With `CCCCCCCCCCC[C@@H](C[C@@H]1OC(=O)[C@H]1CCCCCC)OC(=O)[C@@H](NC(C)=O)C(C)C`, the IC50 in assay [1] was 0.46 µM; in assay [2], > 10 µM; in [3] it was > 50 µM. The inhibition constant Ki at Cannabinoid receptor 1 was 8.4 µM; at Cannabinoid receptor 2, > 10 µM. The Ratio IC50 in assay [9] and in assay [12] was 15 throughout. The Ratio in the assay filed under Homo sapiens [10] and in the assay filed under Homo sapiens [11] was 15 each time.

On to `CCCCCCCCCCC[C@@H](C[C@@H]1OC(=O)[C@H]1CCCCCC)OC(=O)[C@@H](NC=O)[C@@H](C)CC`, for which the results for the IC50 in [1], in assay [2] and in assay [3] were 0.016 µM, > 10 µM and > 50 µM, respectively. The figures for the inhibition constant (Ki) on Cannabinoid receptor 1 and on Cannabinoid receptor 2 were 6 µM and > 10 µM, respectively. For the same compound, the Ratio IC50 in assay [9] and in [12] was 23 each time. Besides, the Ratio in the assay listed under Homo sapiens [10] and in the assay filed under Homo sapiens [11] was 23 throughout. Also, in assay [13], the inhibition at 0.3 µM came out at 57.3%.

Turning to `CCCCCCCCCCC[C@@H](C[C@@H]1OC(=O)[C@H]1CCCCCC)OC(=O)[C@H](CC(C)C)NC=O` [ORLISTAT], the IC50 in [2] was > 10 µM. For the same compound, the Ki is 2.5 µM at Cannabinoid receptor 1 and > 10 µM on Cannabinoid receptor 2. In assay [14], this compound displayed an inhibition at 1 µM of 79.8%.

On to `CCCCCCCCCCC[C@@H](C[C@@H]1OC(=O)[C@H]1CCCCCC)OC(=O)[C@@H]1CCC(=O)N1`, for which the IC50 in assay [1] is 0.1 µM; in assay [2] it was 3.5 µM; in assay [3], > 50 µM. In addition, the results for the inhibition constant (Ki) on Cannabinoid receptor 1 and at Cannabinoid receptor 2 were 2.6 µM and > 10 µM, respectively. Further, the Ratio IC50 in assay [9] and in assay [12] was 15 in each case. For the same compound, the Ratio in the assay listed under Homo sapiens [10] and in the assay listed under Homo sapiens [11] was 15 each time.

Take `CCCCCCCCCCC[C@@H](C[C@@H]1OC(=O)[C@H]1CCCCCC)OC(=O)[C@@H](NC(C)=O)[C@@H](C)CC`: the half-maximal inhibitory concentration (IC50) in assay [1] is 0.43 µM; in assay [2] it was > 10 µM; in [3] it was 6.6 µM. Moreover, the Ki at Cannabinoid receptor 1 was 8.6 µM; on Cannabinoid receptor 2, > 10 µM. For the same compound, the Ratio IC50 in assay [9] and in [12] was 15 throughout. In addition, the Ratio in the assay listed under Homo sapiens [10] and in the assay filed under Homo sapiens [11] was 15 throughout.

In general, IC50 refers to the midpoint of a concentration-inhibition curve. A word on the Ki: it is the dissociation constant of the complex between target and ligand, obtained from inhibition or displacement. One may read the inhibition as the drop in the measured response relative to a control, in per cent.
